Drawing on ChEMBL document CHEMBL1932932, “Natural product libraries to accelerate the high-throughput discovery of therapeutic leads” (J Nat Prod, 2011), this text covers IC50 and Activity for 18 molecules.

≈ marks a conversion by molar mass, not a printed value. Calls of active or inactive are those of the source. No cut-off for these calls is given here.

Assay [1] has as its system U-937. Description: Antiproliferative activity against human U937 cells assessed as cell viability after 96 hrs by CellTiter-Glo luminescence assay. It counts as functional, cell-based. The settings on record: U-937, 96 h. Summed up: (§1)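 Cells grown in 96-well plates with no compound or continuous exposure to 1.5–50 000 nM for 96 h. Growth was read by CellTiter-Glo luminescence. IC50 is the concentration giving 50% growth inhibition versus untreated cells. Two separate replicate experiments were run.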

The subject of assay [2] is HeLa. Description: Stabilization of microtubule in human HeLa cells at 20 ug/ml after 24 hrs by Hoechst staining-based fluorescence microscopic analysis. Type of assay: functional, cell-based.
In assay [3] the test system is Trypanosoma brucei brucei. Description: Antitrypanosomal activity against Trypanosoma brucei brucei clone 427-221a assessed as growth inhibition after 40 hrs by ATP-bioluminescence assay. It counts as functional, organism-based. In outline: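 Bloodstream-form parasites (1×10^4/well) were grown in HMI-9 with 10% FBS, 10% Serum Plus and penicillin/streptomycin at 37 °C, 5% CO2. Samples were tested at 12.5 and 1.25 µg/mL, or serially diluted 25–0.001 µg/mL for IC50, at 0.5% final DMSO. Incubation was 40 h. ATP was read by CellTiter-Glo. Log10 signals were converted to % inhibition against 0.5% DMSO and 50 µM thimerosal controls, and curves were fitted.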

The subject of assay [4] is MDA-MB-435. Kind of assay: Antiproliferative activity against human MDA-MB-435 cells assessed as cell viability after 96 hrs by CellTiter-Glo luminescence assay. It counts as functional, cell-based. The settings on record: MDA-MB-435, 96 h. Summed up:
as §1

Assay [5] can be described thus: Antiproliferative activity against human H522-T1 cells assessed as cell viability after 96 hrs by CellTiter-Glo luminescence assay. The conditions noted are these: H522-T1, 96 h. It counts as functional, cell-based. Summed up:
as §1

Assay [6] concerns HT-29. Description: Antiproliferative activity against human HT-29 cells assessed as cell viability after 96 hrs by CellTiter-Glo luminescence assay. The conditions noted are these: HT-29, 96 h. Type of assay: functional, cell-based. Summed up:
as §1

The test system of assay [7] is HeLa. Kind of assay: Induction of microfilament disruption in human HeLa cells at 20 ug/ml after 24 hrs by Hoechst staining-based fluorescence microscopic analysis. It counts as functional, cell-based. In outline:
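HeLa cells (1500/well, 384-well) were seeded and incubated overnight at 37 °C, 5% CO2, then samples were pin-transferred. After 24 h cells were fixed in 4% formaldehyde for 20 min, permeabilised with 0.5% Triton X-100 for 10 min and blocked with 2% BSA. Actin was stained with rhodamine-phalloidin and DNA with Hoechst 33342. Images were taken by automated fluorescence microscopy at 10×.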

Assay [8] concerns RAW264.7. Kind of assay: Cytotoxicity against mouse RAW264.7 cells assessed as cell viability […] by MTT assay. Type of assay: functional. The conditions noted are these: in the assay text read “20 hrs” for “24 hrs”. Summed up: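 MTT test on extracts at 10 µg/mL and library fractions at 20 µg/mL, dissolved in DMSO. RAW264.7 cells were exposed for 20 h. MTT was then added for 2 h, the medium removed, formazan dissolved in DMSO, and absorbance read at 570 nm.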

Assay [9] relates to RAW264.7. Kind of assay: Cytotoxicity against mouse RAW264.7 cells assessed as cell viability at 10 uM after 20 hrs by MTT assay.
Assay [10] deals with PC-3. Description: Cytotoxicity against human PC3 cells assessed as cell viability at 10 uM after 24 hrs by MTT assay. It counts as functional, cell-based.

For `CO[C@H]1/C=C\[C@@H](C)CC[C@@H]2C[C@H](C[C@](O)([C@@H]3CSC(=O)N3)O2)OC(=O)/C=C(/C)CC[C@@H]1O` [LATRUNCULOL B], the IC50 in assay [1] was greater than 2.5 µg/mL; in assay [3], 2 µg/mL (≈ 4.26 µM); in [4], greater than 2.5 µg/mL; in assay [5], greater than 2.5 µg/mL; in [6], greater than 2.5 µg/mL. The outcome in assay [2] was Active. The outcome in assay [7] was inactive.

Turning to `COC(CC1=CC[C@]2(C)[C@@H](C)CCC[C@]2(C)C1=O)OC` [AIGNOPSANE KETAL], the IC50 in assay [1] was greater than 2.5 µg/mL; in assay [3] it was greater than 10 µg/mL; in assay [4], greater than 2.5 µg/mL; in [5], greater than 2.5 µg/mL; in [6], greater than 2.5 µg/mL. Also, the outcome in assay [2] and in [7] was inactive.

For `C[C@H]1CCC[C@]2(C)C(=O)/C(=C\C(=O)O)CC[C@]12C` [AIGNOPSANOIC ACID A], the IC50 in assay [1] is greater than 2.5 µg/mL; in assay [3], 6.5 µg/mL (≈ 26 µM); in assay [4], greater than 2.5 µg/mL; in assay [5], greater than 2.5 µg/mL; in assay [6] it was greater than 2.5 µg/mL. Also, the outcome in assay [2] and in assay [7] was inactive.

For the molecule `C/C1=C/C(=O)O[C@@H]2C[C@@H](CC[C@H](C)/C=C\C(=O)CCC1)O[C@@](O)([C@@H]1CSC(=O)N1)C2`, the IC50 was greater than 2.5 µg/mL in assay [1]; 3.6 µg/mL (≈ 8.23 µM) in assay [3]; greater than 2.5 µg/mL in [4]; greater than 2.5 µg/mL in assay [5]; greater than 2.5 µg/mL in [6]. Also, the outcome in assay [2] and in assay [7] was inactive.

With `C/C(=C/C(=O)O)CC/C=C/C=C\[C@@H](C)CC[C@@H](O)CCCC(=O)c1csc(=O)[nH]1` [APO LATRUNCULIN T], the IC50 in [1] is greater than 2.5 µg/mL; in assay [3], 4.8 µg/mL (≈ 11.4 µM); in assay [4], greater than 2.5 µg/mL; in assay [5] it was greater than 2.5 µg/mL; in [6] it was greater than 2.5 µg/mL. Besides, the result in assay [2] and in [7] was inactive.

Regarding `C/C1=C/C(=O)O[C@@H]2C[C@@H](CC[C@H](C)/C=C\C=C\CC1)O[C@@](O)([C@@H]1CSC(=O)N1)C2` [LATRUNCULIN A], the IC50 worked out at 0.07 µg/mL (≈ 0.166 µM) in [1]; 1.2 µg/mL (≈ 2.85 µM) in assay [3]; 0.04 µg/mL (≈ 0.0949 µM) in assay [4]; 0.06 µg/mL (≈ 0.142 µM) in assay [5]; 0.08 µg/mL (≈ 0.19 µM) in [6]. In addition, in assay [2], the outcome was Active. In assay [7], the outcome was inactive.

With `C=C1C[C@H](C)C[C@@H]2CC=C[C@@H](C/C=C\C(=O)O[C@H]3C[C@@H](O[C@@]3(/C=C/[C@@H]3CC(C)=CCO3)OC)[C@@H](O)[C@@H](O)C1)O2`, the IC50 in assay [1] is greater than 2.5 µg/mL; in assay [3], greater than 10 µg/mL; in assay [4], greater than 2.5 µg/mL; in assay [5], greater than 2.5 µg/mL; in assay [6], greater than 2.5 µg/mL. Besides, in [7], the result was Active.

For the molecule `C[C@]12CCC[C@](C)(C(=O)O)[C@@H]1CC[C@@]1(C)c3cocc3CC[C@H]21`, the Activity in [8] is greater than 90 µM.

For the molecule `C=CC/C=C\Cc1csc(C(C)(C)[C@H](O)C/C=C\C(=C)CCNC(=O)OC)n1` [MYCOTHIAZOLE], the half-inhibitory concentration (IC50) was 0.01 µg/mL (≈ 0.0247 µM) in assay [1]; 6.7 µg/mL (≈ 16.6 µM) in assay [3]; 1 µg/mL (≈ 2.47 µM) in assay [4]; 1 µg/mL (≈ 2.47 µM) in [5]; 0.7 µg/mL (≈ 1.73 µM) in [6]. Further, the result in assay [2] and in [7] was inactive.

For `C/C1=C/C(=O)O[C@@H]2C[C@@H](CC[C@H](C)/C=C\[C@H](O)[C@@H](O)CC1)O[C@@](O)([C@@H]1CSC(=O)N1)C2` [LATRUNCULOL A], the IC50 in [1] is 0.31 µg/mL (≈ 0.68 µM); in assay [3], 0.09 µg/mL (≈ 0.198 µM); in assay [4] it was greater than 2.5 µg/mL; in assay [5] it was 0.76 µg/mL (≈ 1.67 µM); in assay [6], 0.65 µg/mL (≈ 1.43 µM). For the same molecule, the outcome in assay [2] was Active. The result in [7] was inactive.

For `C/C1=C/C(=O)O[C@@H]2C[C@@H](CC[C@H](C)/C=C\CC(=O)CC1)O[C@@](O)([C@@H]1CSC(=O)N1)C2` [LATRUNCULONE B], the IC50 in [1] is 1.18 µg/mL (≈ 2.7 µM); in assay [3], 1 µg/mL (≈ 2.29 µM); in [4] it was greater than 2.5 µg/mL; in [5], 0.8 µg/mL (≈ 1.83 µM); in [6] it was 0.8 µg/mL (≈ 1.83 µM). In addition, the outcome in assay [2] was Active. Besides, in assay [7], the outcome was inactive.

Regarding `COc1cccc2c1C(=O)c1c(O)c3c(c(O)c1C2=O)C[C@@](O)(C(=O)CO)C[C@@H]3O[C@H]1C[C@H](N)[C@H](O)[C@H](C)O1`, the result in assay [9] and in [10] was Active.

On to `C=C1C[C@H](C)C[C@@H]2CC=C[C@@H](C/C=C\C(=O)O[C@H]3C[C@@H](O[C@H]3/C=C/[C@@H]3CC(C)=CC(=O)O3)[C@@H](O)[C@@H](O)C1)O2` [FIIJIANOLIDE D], for which the IC50 is greater than 2.5 µg/mL in assay [1]; 1.4 µg/mL (≈ 2.65 µM) in assay [3]; greater than 2.5 µg/mL in assay [4]; greater than 2.5 µg/mL in [5]; greater than 2.5 µg/mL in assay [6]. The outcome in assay [2] was inactive. Moreover, in [7], the result was Active.

Take `C=C1C[C@H](C)C[C@@H]2CC=C[C@@H](C/C=C\C(=O)O[C@H]3C[C@@H](O[C@H]3/C=C/[C@@H]3CC(C)=CCO3)[C@@H](O)[C@@H](O)C1)O2` [FIJIANOLIDE A]: the concentration for half-maximal inhibition (IC50) in assay [1] was 0.03 µg/mL (≈ 0.0583 µM); in [3], 1.4 µg/mL (≈ 2.72 µM); in [4] it was 0.02 µg/mL (≈ 0.0389 µM); in [5], 0.02 µg/mL (≈ 0.0389 µM); in assay [6], 0.04 µg/mL (≈ 0.0777 µM). The result in assay [2] was inactive. In assay [7], the outcome was Active.

For `C[C@H]1CCC[C@]2(C)C(=O)[C@H](C(O)C(=O)O)CC[C@]12C` (some centres undefined) [AIGNOPSANOIC ACID B], the IC50 is greater than 2.5 µg/mL in assay [1]; greater than 10 µg/mL in [3]; greater than 2.5 µg/mL in [4]; greater than 2.5 µg/mL in assay [5]; greater than 2.5 µg/mL in [6]. The outcome in assay [2] and in assay [7] was inactive.

Turning to `COC(=O)/C=C1/CC[C@]2(C)[C@@H](C)CCC[C@]2(C)C1=O` [METHYL AIGNOPSANOATE], the IC50 in assay [1] was greater than 2.5 µg/mL; in assay [3] it was greater than 10 µg/mL; in [4] it was greater than 2.5 µg/mL; in [5], greater than 2.5 µg/mL; in assay [6], greater than 2.5 µg/mL. For the same molecule, the outcome in [2] and in assay [7] was inactive.

On to `C=C1C[C@H](C)C[C@@H]2CC=C[C@@H](C/C=C\C(=O)O[C@H]([C@@H](O)/C=C/[C@@H]3CC(C)=CCO3)C[C@@H]3O[C@H]3[C@@H](O)C1)O2` [FIJIANOLIDE B], for which the IC50 in [1] was 0.003 µg/mL (≈ 0.00583 µM); in assay [3] it was 0.08 µg/mL (≈ 0.155 µM); in assay [4] it was 0.002 µg/mL (≈ 0.00389 µM); in assay [5], 0.002 µg/mL (≈ 0.00389 µM); in assay [6], 0.003 µg/mL (≈ 0.00583 µM). Moreover, in assay [2], the result was inactive. Further, the outcome in assay [7] was Active.

Take `CCCCCCC(C)CCCCCCCCCOC[C@H](O)COC1[C@@H](O)[C@H](O)[C@@H](O)[C@@H]1O` (some centres undefined) [SACROTRIDE A]: the concentration for half-maximal inhibition (IC50) in assay [1] was greater than 2.5 µg/mL; in assay [3] it was greater than 10 µg/mL; in [4], greater than 2.5 µg/mL; in assay [5], greater than 2.5 µg/mL; in [6] it was greater than 2.5 µg/mL. The outcome in [2] and in assay [7] was inactive.
